# High-throughput results: PubChem, several laboratories
# SENP8 block-1 – inhibitors of human SENP8 protease | purified SENP8, Z-RLRGG-aminoluciferin cleavage, luminescence | AID 2540 | inhibition, % at 10 µM | 330,000 compounds, 1.2% hits; in the data active means inhibition above about 50%
# Target sequence (Q96LD8 whole entry, looked up): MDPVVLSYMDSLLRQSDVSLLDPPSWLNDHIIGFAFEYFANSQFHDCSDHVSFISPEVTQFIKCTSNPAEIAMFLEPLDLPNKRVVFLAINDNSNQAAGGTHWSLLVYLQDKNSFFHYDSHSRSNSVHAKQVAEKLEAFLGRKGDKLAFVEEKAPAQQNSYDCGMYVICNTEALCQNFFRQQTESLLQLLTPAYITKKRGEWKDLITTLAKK
# SENP1 FRET inh – SENP1 (human) catalytic domain inhibition. Q9P0U3. recombinant SENP1 catalytic domain, CyPet-SUMO1-YPet FRET cleavage. inhibition, % at 10 µM. 360,000 compounds, 0.21% hits. AID 624204;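 active means inhibition at least 30% at 10 µM, raw YFP signal under a set limit, fluorescence ratio 0.5 to 1.5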;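 further: 0% = enzyme with DMSO and 100% = no enzyme wells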
#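 Test system: hSENP1 catalytic domain, recombinant; Amount: 20 pM final SENP1 enzyme; Medium: Tris pH 8 buffer plus EDTA, NaCl, BME, BSA, NP40, catalase; Schedule: 50 min enzyme reaction, room temperature, light-protected; Technique: FRET fluorescence in CFP and YFP emission channels; Controls: no-enzyme wells low, DMSO-plus-enzyme wells high control.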
# Platelet DG rel – modulates dense granule release in human platelets; human platelet-rich plasma, SFLLRN dense granule ATP release, luminescence; inhibition, %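 (compounds screened at 7.5 µM in platelet-rich plasma)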; 300,000 compounds, 0.22% hits;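 active means mean replicate score, as percent of positive control, at or above 50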
# SENP7 inh – blocks the human protease SENP7; Q9BQF6; recombinant SENP7, Z-RLRGG-aminoluciferin luminescence, 40 min; inhibition, % at 5 µM; 330,000 compounds, 1.5% hits; AID 434973;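 active means inhibition above about 50% at the single test dose, limit read from the data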;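 further: plate controls were DMSO with enzyme for no effect and no enzyme buffer wells for full effect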
# SENP6 inh – blocks the human protease SENP6 | Recombinant SENP6 catalytic domain, aminoluciferin luminescence | inhibition, % at 10 µM | 330,000 compounds, 1.8% hits;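 active means inhibition above about 50% at the single tested dose, limit read from the data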;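 further: plate controls were DMSO wells with enzyme for no effect and DMSO wells lacking enzyme for full effect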
# Target sequence (Q9GZR1 628-1112 limits assumed): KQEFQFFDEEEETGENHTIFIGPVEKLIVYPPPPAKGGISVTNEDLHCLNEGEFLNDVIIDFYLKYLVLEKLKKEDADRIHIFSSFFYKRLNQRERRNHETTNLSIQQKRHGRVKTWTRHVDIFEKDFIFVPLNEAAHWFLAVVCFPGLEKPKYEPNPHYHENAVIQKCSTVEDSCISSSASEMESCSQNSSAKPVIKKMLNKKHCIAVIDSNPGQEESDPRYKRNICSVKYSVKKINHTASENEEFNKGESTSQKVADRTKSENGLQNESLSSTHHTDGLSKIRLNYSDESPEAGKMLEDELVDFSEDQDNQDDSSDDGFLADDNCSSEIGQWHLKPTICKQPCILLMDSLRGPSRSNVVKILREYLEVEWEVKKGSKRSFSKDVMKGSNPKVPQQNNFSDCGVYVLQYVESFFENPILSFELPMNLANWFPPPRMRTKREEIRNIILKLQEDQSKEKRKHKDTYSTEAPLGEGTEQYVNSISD
# SENP8 block-2 – blocks human SENP8 cleavage of Nedd8 substrate. AID 602440. inhibition, % at 20 µM. recombinant SENP8, Nedd8 substrate fluorescence. 360,000 compounds, 0.64% hits. Q96LD8; in the data active means inhibition mostly above about 40%, no sharp cut-off; inactive means mostly below about 27%
# SENP8 confirm – human SENP8 inhibition, confirmed; inhibition, % at 12.5 µM; Recombinant SENP8, Z-RLRGG-aminoluciferin luminescence, 60 min; shares compounds with SENP7 inh; 6,200 compounds, 40% hits;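 active means mean inhibition across replicates above about 50%, limit read from the data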
# SENP6 conf – human SENP6 inhibition, confirmed; shares compounds with SENP7 inh; recombinant SENP6, Z-RLRGG-aminoluciferin luminescence; inhibition, % at 12.5 µM; 6,200 compounds, 58% hits
# SENP7 conf – confirmation of human SENP7 protease inhibitors; shares compounds with SENP7 inh; inhibition, % at 12.5 µM; 6,200 compounds, 69% hits; recombinant SENP7, Z-RLRGG-aminoluciferin luminescence, 40 min
# Casp3 select – inhibits human caspase-3 in SENP selectivity test | shares compounds with SENP7 inh | 6,200 compounds, 60% hits | inhibition, % at 12.5 µM | purified caspase-3, Z-DEVD-aminoluciferin luminescence, 60 min;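 active means mean inhibition above about 50%, limit read from the data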;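 further: plate controls were enzyme with DMSO for no effect and wells without caspase-3 for full effect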
# SENP luc ctr – interferes with luciferase luminescence in SENP counter-screen. Pre-incubated SENP8/Z-RLRGG-aminoluciferin, luciferase luminescence interference. AID 488919. inhibition, % at 12.5 µM. 6,200 compounds, 39% hits. shares compounds with SENP7 inh;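 active means mean inhibition above about 50% when retested at one dose, limit read from the data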;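 further: plate controls were DMSO wells with completed reaction for no effect and substrate without enzyme for full effect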
# The depositor's hits bear a star; x = no result given. Sampled rows, rich in hits. Any-hit rate of the full collection: about 2.6%.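 How the source made its calls, unless noted: active means mean inhibition above about 50% in the one-dose retest (limit read from the data); inactive means the rest.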
SMILES,SENP8 block-1,SENP1 FRET inh,Platelet DG rel,SENP7 inh,SENP6 inh,SENP8 block-2,SENP8 confirm,SENP6 conf,SENP7 conf,Casp3 select,SENP luc ctr
CC(C)n1cnc2cc(NCc3ccccn3)ccc21,1.0,-11.7,-5.0,4.4,-1.4,-15.8,x,x,x,x,x
O=C(NC(=S)Nc1ccccc1C(=O)O)c1ccc2ccccc2c1,-5.0,1.2,-10.0,1.4,66.8*,-104.3,14.3,7.9,7.3,18.5,21.4
N#Cc1ccccc1NC(=O)COC(=O)COc1ccccc1[N+](=O)[O-],1.9,3.1,3.9,3.3,-12.1,-27.1,x,x,x,x,x
CC(Oc1ccccc1)C(=O)Nc1cc(Cl)ccc1-n1cncn1 (stereo not given),1.5,-0.1,-4.8,-3.6,-11.6,23.2,x,x,x,x,x
O=c1c(-c2ccc(F)cc2)coc2cc(O)ccc12,82.3*,-1.9,18.8,-16.7,86.3*,-236.4,89.5*,90.2*,99.0*,93.7*,89.6*
CCOc1ccc(CN(C(=O)c2cc(=O)c3cc(C)cc(C)c3o2)C2CCS(=O)(=O)C2)cc1 (stereo not given),-2.2,3.2,2.6,1.4,2.6,1.2,x,x,x,x,x
COc1ccc(C2=Nc3cccc4cccc(c34)N2)cc1,7.6,-10.2,1.9,2.0,11.9,23.3,x,x,x,x,x
Cc1cccc(C(=O)Nc2ccc(O)cc2C(=O)O)c1,88.2*,3.6,10.2,77.4*,93.4*,12.6,88.2*,90.0*,99.9*,95.3*,90.6*
S=C(Nc1ccccc1)c1ccccn1,53.8*,0.0,0.3,59.1*,63.9*,30.1,12.9,42.5,82.9*,59.1*,45.7
Cc1cccc(C(=O)O/N=C(\N)c2ccccn2)c1,90.7*,1.4,25.7,97.9*,96.8*,10.9,94.2*,95.0*,100.4*,95.9*,93.4*
Cc1ccc(NC(=O)COc2cccc(/C=C3\SC(=S)N(CCC(=O)O)C3=O)c2)cc1Cl,47.0,2.0,-1.6,-0.8,65.8*,32.9,12.8,42.0,61.3*,21.4,1.8
N/C(=N\OC(=O)C(c1ccccc1)c1ccccc1)c1ccccn1,-4.8,1.8,-0.4,0.6,-0.7,16.5,x,x,x,x,x
CN(C)S(=O)(=O)Oc1cccc(C(=O)Nc2ccc(Cl)c(Cl)c2)c1,54.5*,-1.6,-1.9,38.3,63.8*,5.1,10.6,67.3*,86.2*,15.0,10.4
O=c1c(-c2ccccc2)c[nH]n1-c1cccc([N+](=O)[O-])c1,75.5*,1.1,5.5,68.3*,78.5*,7.8,73.3*,72.5*,94.1*,90.4*,73.9*
CC(C)(CNC(=O)c1cccs1)CNC(=O)c1cccs1,-13.4,0.6,-0.6,84.2*,-2.7,-5.1,11.4,10.5,7.3,3.1,5.0
Cc1ccc(CSc2nc3ncccc3[nH]2)cc1,63.7*,-1.9,3.4,67.3*,80.8*,11.3,6.9,77.0*,95.4*,42.6,80.8*
Cc1nn(C)c(C)c1S(=O)(=O)NCCc1ccc(Cl)cc1,5.3,0.8,-11.0,9.1,6.9,9.0,x,x,x,x,x
CN(Cc1ccccc1F)C(=O)COc1ccc(C(=O)c2ccccc2)cc1,-3.9,1.1,-2.9,-10.4,-10.8,9.6,x,x,x,x,x
Cc1cc(Cl)c(O)c(-n2nc3ccccc3n2)c1,19.6,3.2,6.2,70.8*,27.2,14.7,1.3,12.5,43.7,37.3,4.0
COc1cc(CNc2ccc(O)cc2)cc(Br)c1OCc1ccccc1F,-5.3,0.4,7.4,60.0*,22.6,18.7,0.7,4.2,-2.7,-2.0,1.4
CCOC(=O)c1c(N)sc(C(=O)Nc2ccccc2F)c1C,73.7*,2.6,22.6,78.3*,81.1*,-72.8,62.8*,63.0*,87.5*,67.1*,32.6
Cc1ccc(Cl)cc1N1CCN(S(=O)(=O)c2ccc3c(c2)NC(=O)C(C)C(=O)N3)CC1 (stereo not given),-2.4,1.0,2.0,-6.3,1.4,8.0,x,x,x,x,x
COc1ccc(C2Nc3cccc4cccc(c34)N2)cc1,13.6,-14.9,3.0,3.4,63.7*,-5.0,14.4,17.1,12.8,4.1,7.1
Cn1cccc1C1CCCN1CC(=O)Nc1ccc(F)c(F)c1F (stereo not given),-4.7,-1.6,x,4.2,8.5,23.3,x,x,x,x,x
COc1cc2nn(-c3ccccc3N)nc2cc1OC,x,-86.6,x,x,x,-494.5,x,x,x,x,x
SMILES,SENP8 block-1,SENP1 FRET inh,Platelet DG rel,SENP7 inh,SENP6 inh,SENP8 block-2,SENP8 confirm,SENP6 conf,SENP7 conf,Casp3 select,SENP luc ctr
O=C(c1cc(-c2cccc(O)c2)on1)N1CCOCC1,26.4,1.9,14.2,46.8,62.7*,14.8,48.0,41.7,69.8*,78.0*,59.0*
COc1ccc(N2Cc3ccccc3C2=O)cc1,77.9*,1.5,7.2,92.8*,87.1*,-82.6,86.0*,87.0*,98.0*,94.4*,81.6*
O=C(N/N=C/c1ccc(OC(=O)c2cccc(F)c2)cc1)c1cccnc1,24.5,2.5,-1.7,12.5,35.9,-2.3,x,x,x,x,x
Oc1ccc(-c2nc3ncccn3c2Nc2ccc3c(c2)OCO3)cc1,16.9,26.5,3.7,93.2*,86.0*,13.2,9.1,7.8,-6.7,-2.6,5.7
O=C(Nc1ccc(-c2cn3ccccc3n2)cc1)c1ccco1,42.1,-0.2,8.1,58.9*,71.4*,-43.0,59.4*,57.7*,84.8*,79.3*,69.1*
COc1cc(/C=C(/C#N)c2nc3ccccc3[nH]2)ccc1OC(=O)c1ccco1,77.9*,-18.2,16.3,70.5*,84.3*,-295.5,52.2*,70.1*,99.4*,84.3*,37.3
COC(=O)[C@H](CC(C)C)N1Cc2cc(OC)cc(OC)c2-c2ccccc2S1(=O)=O,x,-3.4,x,-2.9,x,-104.1,x,x,x,x,x
Cc1cccc(OCc2cc(-c3ccccc3)no2)c1C,54.8*,-1.5,-7.8,66.6*,67.4*,19.3,9.4,42.9,70.0*,38.4,20.4
Cc1ccccc1NS(=O)(=O)c1ccc(C(=O)NN2CCCCC2)cc1,5.8,-1.1,-3.1,2.0,-11.6,-6.9,x,x,x,x,x
CCCC[n+]1ccn(C2=C([O-])c3ccccc3C(=O)/C2=N\S(=O)(=O)c2ccc(Cl)cc2)c1,25.6,1.0,-14.6,30.2,57.0*,48.4*,16.4,50.5*,0.0,-2.0,-4.0
Oc1ccc(/C=N/N(c2ccccc2)c2ccccc2)cc1O,2.2,-3.9,14.9,0.3,1.7,-2.9,x,x,x,x,x
